Data from ChEMBL document CHEMBL1126298, “New triazine derivatives as potent modulators of multidrug resistance” (1992).

What was measured:
DC3F/AD [1] = assay: In vitro activity in DC-3F/AD cell line Ratio of IC50(actinomycin D alone) / IC50(actinomycin D + modulator) at a concentration of 10 uM
P388 [2] = assay: Antitumor activity of vincristine against P388 leukemia cell line in mice at a dose of 50 mg/kg.; assay type: functional, Mus musculus
DC3F/AD [3] = assay: In vitro activity in DC-3F/AD cell line(Ratio of IC50(actinomycin D alone) / IC50(actinomycin D + modulator) at a concentration of 5 uM
P388 [4] = assay: Antitumor activity of vincristine against P388 leukemia cell line in mice at a dose of 100 mg/kg.; assay type: functional, Mus musculus
DC3F/AD [5] = assay: Percent of cell viability remaining after incubating with a 10 uM concentration; assay type: functional, Cricetulus griseus
Summary of the method: (§1)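 Cells were grown with modulator alone for 4 days under the same conditions as the chemosensitivity assay, and read by MTT. Viability = (absorbance with modulator/absorbance of control cells) × 100. "tox" marks viability below 25%.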

KB [6] = assay: Percent of cell viability remaining after incubating the cells with the modulator alone; assay type: functional, Homo sapiens; parameters: concentration or dose not given beside the values
Summary of the method: as §1

DC3F/AD [7] = assay: Increase in adriamycin uptake in modulator-treated cells relative to untreated cells at a concentration of 10 uM; assay type: functional, Cricetulus griseus
Summary of the method: (§2)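 DC-3F/AD or KB-A1 cells (5 × 10⁶/mL) were incubated at 37 °C for 5 h with 50 μM adriamycin plus modulator (2.5–10 μM range). ADR fluorescence of 10 000 cells was read by flow cytometry at 4 °C with 488 nm argon-laser excitation. The value is the increase in mean fluorescence of treated cells over untreated cells.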

KB [8] = assay: In vitro activity in KB-A1 cell line activity expressed as fold reversion (Ratio of IC50(adriamycin alone) / IC50(adriamycin + modulator) at a concentration of 5 uM; assay type: functional, Homo sapiens
Summary of the method: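 Human epidermoid KB-A1 cells (Pgp-overexpressing) were grown in RPMI 1640 with 10% FCS and 10 mM HEPES (pH 7.4). They were exposed for 4 days to adriamycin (nine graded concentrations, in triplicate) with or without 5 μM modulator. IC50 was read by the MTT assay. Fold reversion = IC50(ADR alone)/IC50(ADR + modulator).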

DC3F/AD [9] = assay: Percent of cell viability remaining after incubating the cells with the modulator alone a concentration of 5 uM; assay type: functional, Cricetulus griseus
Summary of the method: as §1

DC3F/AD [10] = assay: Increase in adriamycin uptake in modulator-treated cells relative to untreated cells at a concentration of 5 uM; assay type: functional, Cricetulus griseus
Summary of the method: as §2

KB [11] = assay: Increase in adriamycin uptake in modulator-treated cells relative to untreated KB-A1 cells at a concentration of 5 uM; assay type: functional, Homo sapiens
Summary of the method: as §2

Row | SMILES | Fold reversion (DC3F/AD [1]) | T/C (P388 [2]) [%] | Fold reversion (DC3F/AD [3]) | T/C (P388 [4]) [%] | Viability (DC3F/AD [5]) [%] | Viability (KB [6]) [%] | Increase (DC3F/AD [7]) | Fold reversion (KB [8]) | Viability (DC3F/AD [9]) [%] | Increase (DC3F/AD [10]) | Increase (KB [11])
1 | C=CCNc1nc(NCC=C)nc(N2CCC(NCC3c4ccccc4CCc4ccccc43)CC2)n1 | 6021 | 161 | 3144 | 167 | 54 | 68 | 38.3 | 252 | 98 | 33 | 53.6
2 | C=CCNc1nc(NCC=C)nc(N2CCC(NC3c4ccccc4CCc4ccccc43)CC2)n1 | 1626 | – | 755 | – | 91 | 74 | 39.7 | 91 | 99 | 34.3 | 34.2
3 | C=CCNc1nc(N)nc(N2CCC(NCC3c4ccccc4CCc4ccccc43)CC2)n1 | – | – | 421 | – | – | 122 | 11 | 89 | 92 | 6.7 | 16.3
4 | C=CCNc1nc(NCC)nc(N2CCC(NCC3c4ccccc4CCc4ccccc43)CC2)n1 | 10684 | 190 | 2499 | 174 | 64 | 58 | 24.9 | 201 | 114 | 23.1 | 45.9
5 | C=CCNc1nc(NCC=C)nc(NCC2CCN(CC3c4ccccc4CCc4ccccc43)CC2)n1 | <25 | – | 353 | – | – | 53 | 21 | 12 | 57 | 19.3 | 9.8
6 | C=CCNc1nc(OC)nc(N2CCC(NCC3c4ccccc4CCc4ccccc43)CC2)n1 | 1078 | – | 1092 | – | 79 | 91 | 28.5 | 138 | 86 | 23.9 | 40.7
7 | C=CCNc1nc(NCC=C)nc(N2CCC(CNC3c4ccccc4CCc4ccccc43)CC2)n1 | 544 | – | 173 | – | 72 | 105 | 20.5 | 126 | 96 | 14 | 29.8
8 | C=CCNc1nc(NCC=C)nc(N2CCC(NCCC(c3ccc(OC)c(OC)c3)c3ccc(OC)c(OC)c3)CC2)n1 | 12 | – | 12 | – | 114 | 100 | 2.9 | 6 | 115 | 1.6 | –
9 | C=CCNc1nc(NCC=C)nc(N2CCC(NCC(c3ccc(F)cc3)C3CCCCC3)CC2)n1 (configuration not stated) | <25 | – | 1009 | – | – | 71 | 34.6 | 142 | 85 | 30.1 | 48.1
10 | C=CCNc1nc(NCC=C)nc(N2CCC(NCC3c4ccccc4Oc4ccccc43)CC2)n1 | 2584 | – | 844 | – | 85 | 106 | 25.7 | 140 | 91 | 19.4 | 43.9
11 | C=CCNc1nc(NCC=C)nc(N2CCC(NCC3c4ccccc4CSc4ccccc43)CC2)n1 (configuration not stated) | 6046 | – | 867 | – | 72 | 108 | 32.6 | 393 | 83 | 33.5 | 57.3
12 | C=CCNc1nc(NCC=C)nc(N2CCC(N(C)CC3c4ccccc4CCc4ccccc43)CC2)n1 | 3035 | – | 834 | – | 69 | 111 | 21.8 | 118 | 70 | 17.8 | 25.6
13 | CN(C)c1nc(N(C)C)nc(N2CCC(NCC3c4ccccc4CCc4ccccc43)CC2)n1 | 544 | – | 187 | – | 66 | 28 | 30.6 | 7 | 71 | 29.4 | 16.4
14 | C=CCNc1nc(NCC=C)nc(N2CCC(NCC3c4ccccc4-c4ccccc43)CC2)n1 | 589 | – | 170 | – | 75 | 42 | 23.2 | 57 | 78 | 19.6 | 20.6
15 | C=CCNc1nc(NCC=C)nc(N2CCC(NCC3c4ccccc4C=Cc4ccccc43)CC2)n1 | <25 | 196 | 1420 | 172 | – | 31 | 25.8 | 640 | 86 | 24.5 | 59.2
16 | C=CCNc1nc(NCC=C)nc(N2CCC(NC3CC4c5ccccc5C3c3ccccc34)CC2)n1 (configuration not stated) | 4264 | – | 1638 | – | 102 | 133 | 35.9 | 118 | 98 | 32.9 | 43.8
17 | C=CCNc1nc(NCC=C)nc(N2CCC(NCC3c4ccccc4CCCc4ccccc43)CC2)n1 | <25 | 173 | 2951 | 186 | – | 89 | 21.6 | 177 | 105 | 22.3 | 44.1
18 | C=CCNc1nc(NCC=C)nc(N2CCC(NCC3c4ccccc4CCc4cc(OC)ccc43)CC2)n1 (configuration not stated) | <25 | – | 1913 | – | – | 83 | – | 264 | 73 | 30.8 | 72.6
19 | C=CCNc1nc(NCC=C)nc(N2CCC(NCC3c4ccccc4NC(=O)c4ccccc43)CC2)n1 (configuration not stated) | 583 | – | 2 | – | 100 | 113 | 41.5 | 315 | 106 | 2.2 | 48.4
20 | C=CCNc1nc(NCC=C)nc(NCC2CCN(C3c4ccccc4CCc4ccccc43)CC2)n1 | 46 | – | 10 | – | 49 | 97 | 17.4 | 10 | 71 | 10.1 | 1.9
21 | C=CCNc1nc(NCC=C)nc(N2CCC(NCC(c3cc(OC)cc(OC)c3)c3ccccc3C)CC2)n1 (configuration not stated) | <25 | – | 1224 | – | – | 91 | 26.5 | 111 | 80 | 24.7 | 41.4
